For this test, the target named is ATP-dependent translocase ABCB1 (Homo sapiens) (UniProt P08183). Description: ABCB1 efflux pump inhibitors, confirmation, cell-based, single point, ABCG2 counter-screen (AID 1451).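 Also: 0% = DMSO and 100% = nicardipine full pump inhibition.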 The settings on record: CCRF-Adr cells, JC-1 efflux, flow cytometry; at 6.6 µM; hits give high values. In a few lines: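 Material – ABCB1-expressing CCRF-Adr cells · Quantity – 3 million cells per mL final in well · Reagent – JC-1 substrate · Dosing – single test-compound dose, 6.6 µM final · Schedule – 10 min exposure, 25 °C · Technique – flow cytometry, 530 nm emission · Benchmarks – nicardipine as high control, DMSO as low control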
Chain of ATP-dependent translocase ABCB1 (Homo sapiens) (P08183 whole entry, looked up): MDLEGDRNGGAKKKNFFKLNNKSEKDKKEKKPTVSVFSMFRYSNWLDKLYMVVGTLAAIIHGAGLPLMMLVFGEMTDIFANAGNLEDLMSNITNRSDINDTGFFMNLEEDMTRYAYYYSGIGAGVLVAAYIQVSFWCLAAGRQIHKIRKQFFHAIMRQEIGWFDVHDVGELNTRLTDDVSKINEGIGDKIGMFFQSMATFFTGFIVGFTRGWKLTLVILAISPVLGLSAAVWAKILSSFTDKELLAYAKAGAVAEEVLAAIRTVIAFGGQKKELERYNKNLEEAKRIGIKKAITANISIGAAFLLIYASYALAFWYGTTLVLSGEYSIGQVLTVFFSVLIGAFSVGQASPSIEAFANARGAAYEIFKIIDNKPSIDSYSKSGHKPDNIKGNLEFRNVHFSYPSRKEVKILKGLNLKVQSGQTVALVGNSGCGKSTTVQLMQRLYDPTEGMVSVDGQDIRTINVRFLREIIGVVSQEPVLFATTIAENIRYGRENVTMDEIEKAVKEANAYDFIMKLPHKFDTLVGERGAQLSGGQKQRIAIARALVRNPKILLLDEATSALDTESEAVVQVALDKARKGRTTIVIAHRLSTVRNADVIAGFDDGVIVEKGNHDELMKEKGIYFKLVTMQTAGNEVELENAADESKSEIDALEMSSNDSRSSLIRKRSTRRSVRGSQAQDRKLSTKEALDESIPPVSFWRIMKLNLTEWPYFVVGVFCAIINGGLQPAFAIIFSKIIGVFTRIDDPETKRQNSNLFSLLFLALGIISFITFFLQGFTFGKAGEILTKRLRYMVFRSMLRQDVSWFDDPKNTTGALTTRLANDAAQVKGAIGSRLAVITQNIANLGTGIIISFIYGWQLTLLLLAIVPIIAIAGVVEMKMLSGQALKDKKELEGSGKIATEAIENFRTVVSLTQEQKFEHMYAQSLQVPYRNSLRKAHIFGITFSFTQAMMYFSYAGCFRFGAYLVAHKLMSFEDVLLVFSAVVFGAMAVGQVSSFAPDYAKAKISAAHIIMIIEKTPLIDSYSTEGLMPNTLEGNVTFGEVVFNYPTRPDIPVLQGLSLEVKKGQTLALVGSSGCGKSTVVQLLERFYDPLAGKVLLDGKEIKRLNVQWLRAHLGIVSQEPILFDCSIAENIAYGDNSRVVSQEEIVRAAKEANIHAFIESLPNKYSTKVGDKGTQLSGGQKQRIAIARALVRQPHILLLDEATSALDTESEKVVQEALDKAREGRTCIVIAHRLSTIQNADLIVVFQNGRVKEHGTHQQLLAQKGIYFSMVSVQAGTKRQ
In general terms: Counterscreens check selectivity or assay interference.

Experimental findings from PubChem BioAssay AID1451 (NMMLSC, 2008) are described below.

Structures are written as SMILES. This is one part of the list. Unmarked numbers belong to inactive results.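 The calls were made as follows: active = inhibition of pump activity above 50%; inactive = the rest.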

A word on the inhibition: it is how much of the control response was suppressed. Take `COC(=O)COc1cc(C)cc2oc(=O)c3c(c12)CCCC3`: the inhibition is 1.84%.
